Data set [1] has as its system SK-OV-3. The experiment in a line: Antitumor activity against human SKOV3 cells expressing RFC/PCFT/FRalpha xenografted in folate-deficient diet fed NCR SCID mouse assessed as delay in tumor growth at 16 mg/kg, iv administered every 4 days on day 3, 7, 11 measured twice per week. The format is functional, organism-based. An outline of the steps: (§1)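 Ten-week-old female NCR SCID mice, fed a folate-deficient or standard folate-replete diet, were implanted subcutaneously and bilaterally with SKOV3 tumour fragments. Randomised at 5 mice/group. Dosed intravenously, 0.2 mL per injection, in 5% ethanol/1% Tween-80/0.5% NaHCO3 in water at pH 6.5, on days 3, 7 and 11. Tumours measured twice weekly and mice weighed daily. T/C taken on day 21; growth delay and log cell kill also reported.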

Data set [2] deals with SK-OV-3. The experiment in a line: Antitumor activity against human SKOV3 cells expressing RFC/PCFT/FRalpha xenografted in folate-replete diet fed NCR SCID mouse assessed as tumor growth inhibition at 16 mg/kg, iv administered every 4 days on day 3, 7, 11 measured on day 21 relative to control. The format is functional. An outline of the steps: as §1
For orientation: A xenograft is tissue or cells of one species grown in another, often human tumour cells in immunodeficient mice.

For a further data set, the system named is R2. The experiment in a line: Cytotoxicity against Chinese hamster R2 cells transfected with empty PCDNA3 assessed as cell growth inhibition after 96 hrs by CellTiter-Blue assay. It counts as cell-based, Cricetulus griseus. For orientation: The colour change of resazurin is a common sign of viable cells or microbes.
The subject of a further data set is IGROV-1. Description: Antiproliferative activity against human IGROV1 cells after 96 hrs by CellTiter-Blue assay in presence of 200 nM folic acid. The format is functional, cell-based. As to conditions: IGROV-1, 96 h.
For data set [3], the target named is T1, Trifunctional purine biosynthetic protein adenosine-3 (Homo sapiens, UniProt P22102).
T1 sequence (P22102 whole entry): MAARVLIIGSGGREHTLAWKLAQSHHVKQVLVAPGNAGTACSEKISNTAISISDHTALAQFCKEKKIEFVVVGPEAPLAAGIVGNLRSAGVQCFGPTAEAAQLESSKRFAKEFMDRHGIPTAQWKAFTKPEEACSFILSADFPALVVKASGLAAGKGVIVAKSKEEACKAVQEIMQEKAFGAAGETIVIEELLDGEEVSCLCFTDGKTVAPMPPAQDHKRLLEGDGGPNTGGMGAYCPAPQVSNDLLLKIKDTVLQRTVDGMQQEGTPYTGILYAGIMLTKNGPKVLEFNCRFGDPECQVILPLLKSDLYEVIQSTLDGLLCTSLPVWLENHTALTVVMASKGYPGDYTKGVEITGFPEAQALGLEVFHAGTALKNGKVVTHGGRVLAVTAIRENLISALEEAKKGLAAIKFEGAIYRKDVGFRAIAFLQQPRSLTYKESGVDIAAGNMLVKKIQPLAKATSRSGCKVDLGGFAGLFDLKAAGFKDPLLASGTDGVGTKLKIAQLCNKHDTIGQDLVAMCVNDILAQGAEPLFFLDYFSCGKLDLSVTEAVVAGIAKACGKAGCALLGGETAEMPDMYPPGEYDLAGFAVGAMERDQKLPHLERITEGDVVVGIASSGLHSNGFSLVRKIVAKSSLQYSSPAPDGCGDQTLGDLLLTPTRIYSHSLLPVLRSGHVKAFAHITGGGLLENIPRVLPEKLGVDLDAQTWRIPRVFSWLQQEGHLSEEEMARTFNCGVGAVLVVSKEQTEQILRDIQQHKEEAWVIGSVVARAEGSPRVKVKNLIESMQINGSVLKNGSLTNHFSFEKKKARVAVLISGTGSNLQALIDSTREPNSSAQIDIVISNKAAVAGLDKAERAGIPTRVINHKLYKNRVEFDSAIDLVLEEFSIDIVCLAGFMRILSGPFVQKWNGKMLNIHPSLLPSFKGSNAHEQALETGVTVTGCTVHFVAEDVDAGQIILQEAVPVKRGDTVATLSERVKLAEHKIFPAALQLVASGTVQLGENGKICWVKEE
The experiment in a line: Inhibition of human recombinant His-tagged GARFTase assessed as formation of 5,8-dideazafolate from 10-formyl-5,80-dideazafolic acid measured every 15 secs over 20 mins by spectrophotometric analysis.

A further data set relates to Mus musculus. The experiment in a line: Toxicity in folate-deficient diet fed NCR SCID mouse xenografted with human SKOV3 cells expressing RFC/PCFT/FRalpha assessed as body weight loss at 16 mg/kg, iv administered every 4 days on day 3, 7, 11 relative to control. It counts as organism-based, SK-OV-3. The settings on record: in vivo, 96 h. An outline of the steps: as §1

Data set [4] addresses T2, Proton-coupled folate transporter (Homo sapiens) (UniProt Q96NT5).
T2 sequence (whole entry): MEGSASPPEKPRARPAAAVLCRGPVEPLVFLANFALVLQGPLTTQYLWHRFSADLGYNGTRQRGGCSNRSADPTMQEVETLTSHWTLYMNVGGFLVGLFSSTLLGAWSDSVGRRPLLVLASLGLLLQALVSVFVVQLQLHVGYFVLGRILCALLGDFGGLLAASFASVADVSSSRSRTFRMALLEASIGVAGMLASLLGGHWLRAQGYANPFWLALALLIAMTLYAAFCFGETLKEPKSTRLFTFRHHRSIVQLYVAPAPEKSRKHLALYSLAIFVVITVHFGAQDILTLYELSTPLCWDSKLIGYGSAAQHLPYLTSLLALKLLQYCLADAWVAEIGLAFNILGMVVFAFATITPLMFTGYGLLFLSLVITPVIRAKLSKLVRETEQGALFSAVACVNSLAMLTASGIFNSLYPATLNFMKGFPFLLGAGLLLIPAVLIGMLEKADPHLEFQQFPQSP
The experiment in a line: Binding affinity to human PCFT expressed in Chinese hamster R2/PCFT4 cells assessed as intracellular drug transport rate at 37 degC at pH 5.5 measured over 2 mins by Lineweaver-Burk plot analysis. It counts as cell-based. An outline of the steps:
(§2)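 R2/PCFT4 CHO cells were grown as monolayers, transferred to spinner flasks, and used as suspensions (5–10 × 10⁷ cells). Uptake was quenched with ice-cold DPBS and cells were NaOH-solubilized. Results are pmol/mg protein; Kt and Vmax come from Lineweaver–Burke plots.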

Data set [5] has as its target T2, Proton-coupled folate transporter (Homo sapiens). Description: Binding affinity to human PCFT expressed in Chinese hamster R2/PCFT4 cells assessed as intracellular drug transport rate at 37 degC at pH 6.8 measured over 2 mins by Lineweaver-Burk plot analysis. The format is cell-based. The essentials: as §2
Data set [6] addresses T1, Trifunctional purine biosynthetic protein adenosine-3. The experiment in a line: Inhibition of GARFTase in human KB cells expressing FRalpha/PCFT/RFC assessed as incorporation of [14C(U)]-glycine into [14C]-formyl GAR preincubated for 1 hr followed by azaserine, L-glutamine, 14C(U)]-glycine addition measured after 16 hrs. The format is cell-based. The essentials:
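In situ assay in KB cells. Cells were exposed to a range of drug concentrations with [14C]glycine for 16 h under proliferation-assay conditions, with azaserine present. Radiolabelled metabolites were extracted and separated on anion exchange columns, and [14C]formyl GAR quantified. Mean ±SE of three experiments.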

The target in data set [7] is Folate receptor beta (Homo sapiens) (UniProt P14207). Description: Displacement of [3H]-folic acid from human FRbeta expressed in Chinese hamster D4 cells after 15 mins relative to folic acid. The format is cell-based. The essentials: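 Competitive binding to surface folate receptor on RT16 (FRα) or D4 (FRβ) CHO cells. Cells were acid-washed (pH 3.5) to strip bound folate, then incubated in HEPES-buffered saline pH 7.4 with 50 nM [3H]folic acid plus unlabeled ligand (0–1000 nM) for 15 min at 0 °C. Bound label was normalised to protein. Affinity is the inverse molar ratio for 50% displacement, with folic acid set to 1. Mean of 4–10 experiments ±SE.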
Chain of Folate receptor beta (Homo sapiens) (P14207 17-230 limits assumed): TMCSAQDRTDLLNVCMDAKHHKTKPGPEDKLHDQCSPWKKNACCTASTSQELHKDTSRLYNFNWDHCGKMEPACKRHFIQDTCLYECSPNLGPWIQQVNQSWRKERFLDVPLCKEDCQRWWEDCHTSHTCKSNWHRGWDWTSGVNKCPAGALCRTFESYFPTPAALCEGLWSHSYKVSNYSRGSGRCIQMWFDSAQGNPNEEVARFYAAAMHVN
Background: In a radioligand displacement assay an active substance lowers the binding of a labelled ligand.

By T/C is commonly meant the ratio of treated to control. A word on the pIC50: it is the negative decadic logarithm of the IC50, by convention in mol/L. The term pKi denotes the negative decadic logarithm of the Ki, by convention in mol/L.

pIC50, pKi: −log10 of the molar value. Activity calls are given as the source filed them. The calls are words filed in the database; no cut-off is given here. Bounds are passed on as bounds.

`Nc1nc2[nH]c(CCCc3cc(C(=O)N[C@@H](CCC(=O)O)C(=O)O)cs3)cc2c(=O)[nH]1`: the result with SK-OV-3 [1] was Active. The T/C in the data set with SK-OV-3 [2] is 69%. Moreover, the figures for the pIC50 (with R2; in the data set with IGROV-1; in data set [6]) were < 6.00, 6.56 and 8.59, respectively. In data set [3], the pKi is 8.04. The Activity with Mus musculus worked out at 12.1%; in data set [7] it was 35%. The figures for the K in data set [4] and in data set [5] were 0.22 µM and 0.17 µM, respectively.

The record behind these values is ChEMBL document CHEMBL3627626, “6-Substituted Pyrrolo[2,3-d]pyrimidine Thienoyl Regioisomers as Targeted Antifolates for Folate Receptor α and the Proton-Coupled Folate Transporter in Human Tumors” (J Med Chem, 2015).
